Results taken from ChEMBL document CHEMBL4130635, “2,4-Diaminoquinazolines as Dual Toll-like Receptor (TLR) 7/8 Modulators for the Treatment of Hepatitis B Virus” (J Med Chem, 2018).
Active and inactive are the calls of the source. The calls are words filed in the database; no cut-off is given here.

What was measured:
Cynomolgus monkey [1] = experiment: Upregulation of Tlr7 expression in cynomolgus monkey plasma at 3 mg/kg, po after 24 hrs by Fluidigm RT-qPCR analysis (reference value: 1.8); assay type: functional, Macaca fascicularis
Cynomolgus monkey [2] = experiment: Induction of IFNalpha levels in cynomolgus monkey plasma at 9 mg/kg, po after 24 hrs by ELISA; assay type: functional, Macaca fascicularis
In short: (§1)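 Healthy cynomolgus monkeys given single oral doses of 1, 3, 9 and 30 mg/kg, with a 2-week wash-out planned between doses. Systemic cytokine levels in plasma were sampled at 0.5, 1, 2, 4, 9 and 24 h postdose.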

Cynomolgus monkey [3] = experiment: Plasma concentration in cynomolgus monkey at 9 mg/kg, po by LC-MS analysis; assay type: ADME, organism-based, Macaca fascicularis; conditions: in vivo
Plasma [4] = experiment: Proinflammatory activity in C57BL/6J mouse plasma assessed as TNFalpha levels at 1 mg/kg, po by multiplex assay (reference value: 70 pg/ml); assay type: functional
[5] = tested on: Toll-like receptor 7/8 (Homo sapiens); experiment: Agonist activity at TLR7/8 in human PBMCs assessed as decrease in HBsAg levels in human hepatocytes infected with HBV genotype C for 12 days followed by exposure to conditioned supernatant from up to 5 uM compound treated PBMCs measured after 42 days
Cynomolgus monkey [6] = experiment: Activation of monocytes in cynomolgus monkey plasma assessed as upregulation of IL1Ra levels at 3 mg/kg, po after 24 hrs by Luminex assay (reference value: 320 pg/ml); assay type: functional, Macaca fascicularis
Liver [7] = experiment: Proinflammatory activity in C57BL/6J mouse liver assessed as CXCL-1 levels at 3 mg/kg, po by multiplex assay (reference value: 25 pg/g); assay type: functional
[8] = biological target: TLR7 and TLR8 (Homo sapiens) (UniProt Q9NYK1+Q9NR97); experiment: Agonist activity at TLR7/8 in human PBMCs co-cultured with primary human hepatocytes infected with HBV genotype C for 12 days assessed as increase in IL-12p70 levels up to 5 uM measured after 42 days
[9] = AUC (0 to last) in C57BL/6J mouse liver at 1 mg/kg, po by LC-MS analysis; assay type: ADME, organism-based; conditions: in vivo
In short: (§2)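 Healthy C57BL/6 mice were dosed once by mouth at 0.3, 1, 3, 10 or 30 mg/kg in 20% HP-β-CD, in groups of 15 per dose. Three mice per group were sacrificed at 0.5, 1, 2, 4 or 7 h, and plasma and liver compound levels were measured by LC–MS. Values were rounded to whole numbers.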

[10] = Cmax in C57BL/6J mouse plasma at 30 mg/kg, po by LC-MS analysis; assay type: ADME, organism-based; set-up: dose 30 mg/kg, route oral
In short: (§3)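 Healthy C57BL/6 mice, groups of 15, given a single oral dose (0.3, 1, 3, 10 or 30 mg/kg) in 20% HP-β-CD. Blood drawn at 0.5 h. Three mice per group sacrificed at 0.5, 1, 2, 4 or 7 h, and compound in plasma and liver measured by LC−MS. Values rounded to whole numbers.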

[11] = AUC (0 to last) in C57BL/6J mouse liver at 10 mg/kg, po by LC-MS analysis; assay type: ADME, organism-based; conditions: in vivo; in short: as §2
Plasma [12] = experiment: Proinflammatory activity in C57BL/6J mouse plasma assessed as IL-1beta levels at 3 mg/kg, po by multiplex assay (reference value: 60 pg/ml); assay type: functional
Plasma [13] = experiment: Proinflammatory activity in C57BL/6J mouse plasma assessed as IL-1beta levels at 1 mg/kg, po by multiplex assay (reference value: 60 pg/ml); assay type: functional, organism-based
Cynomolgus monkey [14] = experiment: Effect on cytokine profile in cynomolgus monkey plasma assessed as IL-15 levels at 30 mg/kg, po after 24 hrs by Luminex assay (reference value: 20 pg/ml); assay type: functional, Macaca fascicularis; in short: as §1
Cynomolgus monkey [15] = experiment: Induction of IFNalpha levels in cynomolgus monkey plasma at 3 mg/kg, po after 24 hrs by ELISA; assay type: functional, Macaca fascicularis; in short: as §1
Liver [16] = experiment: Upregulation of IP-10 mRNA expression levels in C57BL/6J mouse liver at 0.3 mg/kg, po by RT-qPCR analysis (reference value: 1); assay type: functional
Liver [17] = experiment: Effect on cytokine profile in C57BL/6J mouse liver assessed as IL-12p70 levels at 10 mg/kg, po by multiplex assay (reference value: 5 pg/g); assay type: functional
In short: (§4)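 Single oral gavage in 20% HP-β-CD to healthy C57BL/6 mice, groups of 15 at 0.3, 1, 3, 10 or 30 mg/kg. Three mice per group sacrificed at 0.5, 1, 2, 4 or 7 h. Plasma and liver cytokines by multiplex, maximum level reported, rounded to nearest multiple of 5.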

[18] = Solubility of the compound in FeSSIF; assay type: physicochemical
Cynomolgus monkey [19] = experiment: Effect on cytokine profile in cynomolgus monkey plasma assessed as IP10 levels at 1 mg/kg, po after 24 hrs by Luminex assay (reference value: 18.5 pg/ml); assay type: functional, Macaca fascicularis; in short: as §1
Plasma [20] = experiment: Effect on cytokine profile in C57BL/6J mouse plasma assessed as IL-12p70 levels at 1 mg/kg, po by multiplex assay (reference value: 560 pg/ml); assay type: functional; in short: as §4
Cynomolgus monkey [21] = experiment: Induction of ISG response in cynomolgus monkey plasma assessed as upregulation of Isg15 mRNA expression at 1 mg/kg, po after 24 hrs by Fluidigm RT-qPCR analysis (reference value: 1); assay type: functional, Macaca fascicularis
In short: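 Cynomolgus monkeys, single oral doses of 1, 3, 9 and 30 mg/kg with a planned 2-week wash-out between doses. Systemic ISG (ISG15, Mx1, OAS1) mRNA was measured by Fluidigm RT-qPCR at 1, 2, 4, 8 and 24 h postdose.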

[22] = AUC (0 to last) in cynomolgus monkey plasma at 9 mg/kg, po by LC-MS analysis; assay type: ADME, organism-based, Macaca fascicularis; set-up: dose 9 mg/kg, route oral, time 0 - last
In short: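 Healthy cynomolgus monkeys received single oral doses of 1, 3, 9 and 30 mg/kg, with a 2-week wash-out between doses. Systemic compound concentrations were measured by LC–MS at 0.25, 0.5, 1, 2, 4, 8 and 24 h postdose.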

Liver [23] = experiment: Proinflammatory activity in C57BL/6J mouse liver assessed as TNFalpha levels at 10 mg/kg, po by multiplex assay (reference value: 15 pg/g); assay type: functional
[24] = AUC (0 to last) in C57BL/6J mouse liver at 3 mg/kg, po by LC-MS analysis; assay type: ADME, organism-based; conditions: in vivo; in short: as §2
[25] = Cmax in C57BL/6J mouse plasma at 3 mg/kg, po by LC-MS analysis; assay type: ADME, organism-based; set-up: dose 3 mg/kg, route oral; in short: as §3
Liver [26] = experiment: Proinflammatory activity in C57BL/6J mouse liver assessed as TNFalpha levels at 30 mg/kg, po by multiplex assay (reference value: 15 pg/g); assay type: functional
Liver [27] = experiment: Proinflammatory activity in C57BL/6J mouse liver assessed as IL-1beta levels at 0.3 mg/kg, po by multiplex assay; assay type: functional
Cynomolgus monkey [28] = experiment: Activation of monocytes in cynomolgus monkey plasma assessed as upregulation of MCP1 levels at 1 mg/kg, po after 24 hrs by Luminex assay (reference value: 385 pg/ml); assay type: functional, Macaca fascicularis
Plasma [29] = experiment: Effect on cytokine profile in C57BL/6J mouse plasma assessed as IL-12p70 levels at 3 mg/kg, po by multiplex assay (reference value: 560 pg/ml); assay type: functional; in short: as §4

## CCC[C@@H](CCO)Nc1nc(N)nc2c(F)cccc12
Cynomolgus monkey [1]
  fold change (FC): 5.1
Cynomolgus monkey [2]
  Activity: >51200 pg/mL
Cynomolgus monkey [3]
  Cp: 200 ng/mL
Plasma [4]
  Activity: 335 pg/mL
[5]
  Activity: Dose-dependent effect
Cynomolgus monkey [6]
  Activity: 2020 pg/mL
Liver [7]
  Activity: 35575 pg/g
[8]
  Activity: Active
[9]
  AUClast: 148 ng·h/g
[10]
  Cmax: 813 ng/mL
[11]
  AUClast: 2315 ng·h/g
Plasma [12]
  Activity: 40 pg/mL
Plasma [13]
  Activity: Below limit of detection
Cynomolgus monkey [14]
  Activity: 85 pg/mL
Cynomolgus monkey [15]
  Activity: >51200 pg/mL
Liver [16]
  fold change (FC): 35
Liver [17]
  Activity: 790 pg/g
[18]
  solubility: > 4000 µg/mL
Cynomolgus monkey [19]
  Activity: 1690 pg/mL
Plasma [20]
  Activity: 380 pg/mL
Cynomolgus monkey [21]
  fold change (FC): 145
[22]
  AUC(0-t): 4050 ng·h/mL
Liver [23]
  Activity: 8330 pg/g
[24]
  AUClast: 362 ng·h/g
[25]
  Cmax: 22 ng/mL
Liver [26]
  Activity: 13600 pg/g
Liver [27]
  Activity: 9765 pg/g
Cynomolgus monkey [28]
  Activity: 2820 pg/mL
Plasma [29]
  Activity: 330 pg/mL
